# In ChEMBL document CHEMBL1148147, “New oplopane and eremophilane derivatives from Robinsonecio gerberifolius” (J Nat Prod, 2003):
# pIC50: −log10 of the molar value. Active and inactive are the calls of the source. The calls are words filed in the database; no cut-off is given here.
# Columns and labels:
# Assay type in all cases: functional, cell-based
# PC-3 = assay: Cytotoxicity against human PC3 cells
# Outline: (§1)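 Human cancer cell lines (HCT-15 colon, MCF-7 breast, U-251 central nervous system, PC-3 prostate, K562 leukemia) tested over a dose range using the National Cancer Institute cytotoxicity screening protocol.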
# HCT-15 = assay: Cytotoxicity against human HCT15 cells; outline: as §1
# K562 = assay: Cytotoxicity against human K562 cells; outline: as §1
# U-251 = assay: Cytotoxicity against human U251 cells; outline: as §1
# MCF7 = assay: Cytotoxicity against human MCF7 cells; outline: as §1
SMILES,pIC50 (PC-3),pIC50 (HCT-15),pIC50 (K562),pIC50 (U-251),pIC50 (MCF7),Activity (PC-3),Activity (HCT-15),Activity (K562),Activity (U-251),Activity (MCF7)
C/C=C(/C)C(=O)O[C@H]1C[C@@H](O)C2=CC(=O)C(C(C)(C)OO)=C[C@]2(C)[C@H]1C,4.78,< 4.00,4.33,4.47,< 4.00,–,–,–,–,–
C/C=C(/C)C(=O)O[C@H]1C[C@H]2O[C@]23Cc2occ(C)c2C[C@]3(C)[C@H]1C,–,–,–,–,–,inactive,inactive,inactive,inactive,inactive
COc1cccc2c1C(=O)c1c(O)c3c(c(O)c1C2=O)C[C@@](O)(C(=O)CO)C[C@@H]3O[C@H]1C[C@H](N)[C@H](O)[C@H](C)O1 [DOXORUBICIN],6.49,–,–,–,–,–,–,–,–,–
C/C=C(/C)C(=O)O[C@H]1C[C@@H](O)C2=CC(=O)C(C(C)(C)O)=C[C@]2(C)[C@H]1C,–,–,–,–,–,inactive,inactive,inactive,inactive,inactive
C/C=C(/C)C(=O)O[C@H]1C[C@@H](O)C2=CC(=O)C(=C(C)C)C[C@]2(C)[C@H]1C,4.48,< 4.00,< 4.00,4.62,< 4.00,–,–,–,–,–
C/C=C(/C)C(=O)O[C@H]1C[C@@H](OC(=O)/C(C)=C/C)C2=CC(=O)C(=C(C)C)C[C@]2(C)[C@H]1C,4.97,4.89,4.29,4.75,4.68,–,–,–,–,–
C=C1C[C@@H](OC(C)=O)[C@@H](C(C)C)[C@@H]2[C@@H](C(C)=O)[C@@H](OC(=O)/C(C)=C\C)C[C@@H]12,4.10,4.36,4.89,4.89,4.47,–,–,–,–,–
